Results as given in ChEMBL document CHEMBL1795307, “Synthesis and anti-inflammatory activity of some novel 3-phenyl-N-[3-(4-phenylpiperazin-1yl)propyl]-1H-pyrazole-5-carboxamide derivatives” (2011).

Tests used:
Assay type in all cases: functional
Rattus norvegicus [1] = test: Antiinflammatory activity against carrageenan-induced paw edema in rat at 100 mg/kg, po administered 1 hr before carrageenan challenge measured after 3 hrs relative to control
Summary of the method: (§1)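 Rats of either sex (130–180 g), fasted ≥16 h with water available, six per group. Compound given orally in 1% CMC solution 1 h before 0.1 mL of 1% carrageenan suspension injected into hind paw; controls received vehicle. Paw volume read by mercury-displacement plethysmometer before and 1, 2, 3, 4 h after carrageenan. Percent inhibition from mean paw-volume increase versus control.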

Rattus norvegicus [2] = test: Antiinflammatory activity against carrageenan-induced paw edema in rat at 100 mg/kg, po administered 1 hr before carrageenan challenge measured after 1 hr relative to control; summary of the method: as §1
Rattus norvegicus [3] = test: Antiinflammatory activity against carrageenan-induced paw edema in rat at 100 mg/kg, po administered 1 hr before carrageenan challenge measured after 2 hrs relative to control; summary of the method: as §1
Rattus norvegicus [4] = test: Antiinflammatory activity against carrageenan-induced paw edema in rat at 100 mg/kg, po administered 1 hr before carrageenan challenge measured after 4 hrs relative to control; summary of the method: as §1

| SMILES | Activity (Rattus norvegicus [1]) [%] | Activity (Rattus norvegicus [2]) [%] | Activity (Rattus norvegicus [3]) [%] | Activity (Rattus norvegicus [4]) [%] |
| --- | --- | --- | --- | --- |
| O=C(NCCCN1CCN(c2ccccc2)CC1)c1cc(-c2ccccc2)n[nH]1 | 61.9 | 47.3 | 55.5 | 58.8 |
| COc1ccc(-c2cc(C(=O)NCCCN3CCN(c4ccccc4)CC3)[nH]n2)cc1 | 75 | 55.2 | 69.4 | 70 |
| COc1cccc(-c2cc(C(=O)NCCCN3CCN(c4ccccc4)CC3)[nH]n2)c1 | 65.2 | 52.6 | 62.5 | 64.4 |
| Cc1ccc(-c2cc(C(=O)NCCCN3CCN(c4ccccc4)CC3)[nH]n2)cc1 | 67.3 | 60.5 | 55.5 | 63.3 |
| Cc1cccc(-c2cc(C(=O)NCCCN3CCN(c4ccccc4)CC3)[nH]n2)c1 | 70.6 | 60.5 | 65.2 | 70 |
| O=C(NCCCN1CCN(c2ccccc2)CC1)c1cc(-c2ccc([N+](=O)[O-])cc2)n[nH]1 | 76 | 53.9 | 75.6 | 72.2 |
| O=C(NCCCN1CCN(c2ccccc2)CC1)c1cc(-c2cccc([N+](=O)[O-])c2)n[nH]1 | 78 | 67 | 75 | 75.5 |
| CC(C)Cc1ccc(C(C)C(=O)O)cc1 (stereo unspecified) [IBUPROFEN] | 72.8 | 42.1 | – | 63.3 |
